Test results from ChEMBL document CHEMBL4265873, “Design and discovery of silybin analogues as antiproliferative compounds using a ring disjunctive - Based, natural product lead optimization approach” (Eur J Med Chem, 2017).
The source made the active and inactive calls. The calls are words filed in the database; no cut-off is given here.

Experiments:
2008 [1] = assay: Induction of cell cycle arrest in human OV2008 cells assessed as cell accumulation at subG1 phase at 2 uM incubated for 12 hrs by propidium iodide staining based flow cytometry (reference value: 11.3%); assay type: functional
In short: (§1)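 OV2008 cells were plated at 1x10^6 cells/well and incubated with 0, 2 or 4 µM for 12 h. Cells were trypsinised, washed and resuspended in ice-cold PBS, then stained with propidium iodide for at least 15 min. Phase distribution was measured by flow cytometry. Means ± SD of three independent experiments in triplicate.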

2008 [2] = assay: Induction of cell cycle arrest in human OV2008 cells assessed as cell accumulation at S phase at 4 uM incubated for 12 hrs by propidium iodide staining based flow cytometry (reference value: 5.2%); assay type: functional; in short: as §1
[3] = Selectivity index, ratio of IC50 for cytotoxicity in HEK293 cells incubated for 68 hrs by MTT assay to IC50 for cytotoxicity in human OV2008 cells incubated for 68 hrs by MTT assay; assay type: toxicity, cell-based; conditions: HEK293 cells versus OV2008 cells, read-out: Ratio IC50
2008 [4] = assay: Cytotoxicity in human OV2008 cells assessed as reduction in cell viability incubated for 68 hrs by MTT assay; assay type: functional, cell-based; conditions: Homo sapiens, 2008, 68 h
In short: (§2)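 Cells were trypsinised and seeded at 5x10^3 cells/well. Compound was added at 0, 0.1, 0.3, 1, 3, 10, 30 and 100 µM for 68 h. MTT (4 mg/mL solution) was then added for 4 h, and the formazan was dissolved in DMSO. Absorbance read at 570 nm. IC50 was derived from % survival across the eight concentrations. Mean ± SD of three independent experiments, each in triplicate.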

BT-20 = assay: Cytotoxicity in human BT20 cells assessed as reduction in cell viability incubated for 68 hrs by MTT assay; assay type: functional, cell-based; conditions: BT-20, 68 h; in short: as §2
A2780 [5] = assay: Potency index, ratio of IC50 for silybin to IC50 for test compound for cytotoxicity in human A2780 cells assessed as reduction in cell viability incubated for 68 hrs by MTT assay; assay type: functional
[6] = Cytotoxicity in human CRL1459 cells assessed as reduction in cell viability incubated for 68 hrs by MTT assay; assay type: cell-based; in short: as §2
[7] = Selectivity index, ratio of IC50 for cytotoxicity in human CRL1459 cells incubated for 68 hrs by MTT assay to IC50 for cytotoxicity in human A2780 cells incubated for 68 hrs by MTT assay; assay type: toxicity, cell-based; conditions: CRL1459 cells versus A2780 cells, read-out: Ratio IC50
A2780 [8] = assay: Inhibition of cell proliferation of human A2780 cells at 1 to 8 uM incubated for 10 to 50 hrs; assay type: functional, cell-based
In short: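 OV2008 or A2780 cells were seeded at low density (1x10^3 cells/well) and given 0, 2, 4 or 8 µM. Live-cell images were taken every 2 h for up to 48 h. Confluence at each time point was quantified with a confluence mask and plotted as timeline curves. Means ± SD of three independent experiments.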

2008 [9] = assay: Induction of cell cycle arrest in human OV2008 cells assessed as cell accumulation at G1 phase at 2 uM incubated for 12 hrs by propidium iodide staining based flow cytometry (reference value: 79.1%); assay type: functional; in short: as §1
2008 [10] = assay: Induction of cell cycle arrest in human OV2008 cells assessed as cell accumulation at S phase at 2 uM incubated for 12 hrs by propidium iodide staining based flow cytometry (reference value: 5.2%); assay type: functional; in short: as §1
2008 [11] = assay: Induction of cell cycle arrest in human OV2008 cells assessed as cell accumulation at G2 phase at 4 uM incubated for 12 hrs by propidium iodide staining based flow cytometry (reference value: 2.5%); assay type: functional; in short: as §1
[12] = Selectivity index, ratio of IC50 for cytotoxicity in human CRL1459 cells incubated for 68 hrs by MTT assay to IC50 for cytotoxicity in human OV2008 cells incubated for 68 hrs by MTT assay; assay type: toxicity, cell-based; conditions: CRL1459 cells versus OV2008 cells, read-out: Ratio IC50
2008 [13] = assay: Induction of cell cycle arrest in human OV2008 cells assessed as cell accumulation at G1 phase at 4 uM incubated for 12 hrs by propidium iodide staining based flow cytometry (reference value: 79.1%); assay type: functional; in short: as §1
[14] = Selectivity index, ratio of IC50 for cytotoxicity in CHO cells incubated for 68 hrs by MTT assay to IC50 for cytotoxicity in human A2780 cells incubated for 68 hrs by MTT assay; assay type: toxicity, cell-based; conditions: Chinese hamster (CHO cells), CHO cells versus A2780 cells, read-out: Ratio IC50
2008 [15] = assay: Induction of cell cycle arrest in human OV2008 cells assessed as increase in cell accumulation at subG1 phase at 2 to 4 uM incubated for 12 hrs by propidium iodide staining based flow cytometry; assay type: functional; in short: as §1
PANC-1 = assay: Cytotoxicity in human PANC1 cells assessed as reduction in cell viability incubated for 68 hrs by MTT assay; assay type: functional, cell-based; conditions: PANC-1, 68 h; in short: as §2
2008 [16] = assay: Induction of morphological changes in human OV2008 cells at 1 to 4 uM incubated for 68 hrs; assay type: functional, cell-based
In short: (§3)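 OV2008 and A2780 cells, with CHO alongside, were exposed to 0, 1, 2 or 4 µM for 68 h. Each triplicate treatment was photographed at 20X under an inverted microscope to assess morphology.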

2008 [17] = assay: Induction of apoptosis in human OV2008 cells assessed as apoptosis cells level at 2 uM incubated for 12 hrs by Alexa Fluor 488 annexin V and mito-tracker red CMXRos dye staining based flow cytometry (reference value: 19.6%); assay type: functional
In short: (§4)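 Cells in complete medium were treated with 0, 2 or 4 µM for 12 h, then trypsinised. They were stained with MitoTracker Red (4 µL of 10 µM working solution per 1 mL of cells) for 30 min at 37 °C under 5% CO2. Cells were then resuspended in annexin-binding buffer with Alexa Fluor 488 annexin V for 15 min. Flow cytometry emission read at 530 and 585 nm. Two independent experiments, each in triplicate.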

Homo sapiens [18] = species on record: Homo sapiens; assay: Inhibition of tubulin alpha in human OV2008 cells assessed as reduction in alpha-tubulin fluorescence at 2 to 4 uM after overnight incubation by immunofluorescence analysis; assay type: cell-based
A2780 [19] = assay: Induction of morphological changes in human A2780 cells at 1 to 4 uM incubated for 68 hrs; assay type: functional, cell-based; in short: as §3
Homo sapiens [20] = species on record: Homo sapiens; assay: Inhibition of tubulin alpha in human OV2008 cells assessed as induction of disturbance in cellular microtubule shape and integrity by measuring cell shrinkage and rounding at 2 to 4 uM after overnight incubation by immunofluorescence analysis; assay type: cell-based
A2780 [21] = assay: Reduction in mitochondrial potential in human A2780 cells at 2 uM incubated for 12 hrs by Alexa Fluor 488 annexin V and mito-tracker red CMXRos dye staining based flow cytometry; assay type: functional, cell-based; in short: as §4
Homo sapiens [22] = species on record: Homo sapiens; assay: Inhibition of tubulin alpha in human OV2008 cells assessed as induction of disturbance in cellular microtubule shape and integrity by measuring loss in microtubule long spindle shape at 2 to 4 uM after overnight incubation by immunofluorescence analysis; assay type: cell-based
A2780 [23] = assay: Induction of apoptosis in human A2780 cells assessed as apoptosis cells level at 4 uM incubated for 12 hrs by Alexa Fluor 488 annexin V and mito-tracker red CMXRos dye staining based flow cytometry (reference value: 0.0%); assay type: functional; in short: as §4
2008 [24] = assay: Induction of apoptosis in human OV2008 cells assessed as apoptosis cells level at 4 uM incubated for 12 hrs by Alexa Fluor 488 annexin V and mito-tracker red CMXRos dye staining based flow cytometry (reference value: 19.6%); assay type: functional; in short: as §4

In the case of `O=C(/C=C/c1cccc(OCc2ccccc2)c1)c1ccc(O)cc1`, the Activity 2008 [1] is reported as 25.5%, the Activity 2008 [2] is reported as 5.2% and the selectivity ratio at 68 h [3] is reported as 6 to 30. For the same compound, the IC50 2008 [4] was 0.8 µM, the IC50 (BT-20) was 5.1 µM and the “Ratio IC50” value (A2780 [5]) was 30 - 200. The IC50 [6] was 8.5 µM, the selectivity ratio at 68 h [7] was 6 to 30 and the inhibition (A2780 [8]) was “Active”. It also gave an Activity 2008 [9] of 58.4%, an Activity 2008 [10] of 4.4% and an Activity 2008 [11] of 1.9%. The selectivity ratio at 68 h [12] was 6 to 30, the Activity 2008 [13] was 45.3% and the selectivity ratio at 68 h [14] was 6 to 30. The Activity 2008 [15] was “Dose-dependent effect”, the IC50 (PANC-1) was 2.6 µM and the Activity 2008 [16] was “Active”. For the same compound, the Activity 2008 [17] was 38.1%, the inhibition (Homo sapiens [18]) was “Active” and the Activity (A2780 [19]) was “Active”. For the same compound, the inhibition (Homo sapiens [20]) was “Active”, the Activity (A2780 [21]) was “Active” and the inhibition (Homo sapiens [22]) was “Active”. The Activity (A2780 [23]) was 38% and the Activity 2008 [24] was 42.5%.
